Results gathered from unrelated publications.
Protocols differ between the studies behind these lines.
ADORA2B: Adenosine receptor A2b (ADORA2B, Homo sapiens, UniProt P29275)
Melanocortin receptor 3: Melanocortin receptor 3 (Mus musculus, UniProt P33033)
PBRM1 bromodomain: Protein polybromo-1, bromodomain (PBRM1, Homo sapiens, UniProt Q86U86)
TEC: Tyrosine-protein kinase Tec (TEC, Homo sapiens, UniProt P42680)
BRD2 BD2: Bromodomain-containing protein 2, BD2 (BRD2, Homo sapiens, UniProt P25440)

`Cc1[nH]c2ccccc2c1CCNC(=O)c1ccc(N(C)C)cc1` has a Kb of roughly 10 nM (Prostaglandin E2 receptor EP2 subtype (PTGER2, Homo sapiens, UniProt P43116); cAMP; antagonist; TR-FRET).
`CCNC(=O)[C@H]1O[C@@H](n2cnc3c(N)nc(NN=CC4CCC=CO4)nc32)[C@H](O)[C@@H]1O` (stereo partly shown) has an EC50 of 17.4 µM (ADORA2B; GTPγS binding; agonist; cell membranes).
`N=C(N)NCCC[C@H](NC(=O)[C@H](CC(=O)O)NC(=O)[C@H](Cc1c[nH]c2ccccc12)NC(=O)[C@H](CCCNC(=N)N)NC(=O)[C@H](Cc1ccccc1)NC(=O)[C@@H](N)Cc1c[nH]cn1)C(=O)N[C@@H](Cc1ccccc1)C(=O)O` gave an EC50 of 6.6 µM (Melanocortin receptor 3; reporter gene; agonist).
For `c1cncc(-c2cccc(Nc3nccc(NC4CCCCC4)n3)c2)c1`, the Kd was 0.29 µM (Tyrosine-protein kinase JAK1, JH2 (JAK1, Homo sapiens, UniProt P23458); binding; competition with immobilised ligand).
The EC50 of `N=C(N)NCCC[C@H](NC(=O)[C@H](CC(=O)O)NC(=O)[C@@H](N)Cc1c[nH]c2ccccc12)C(=O)N[C@@H](Cc1ccccc1)C(=O)NCC(=O)O` is reported as greater than 100 µM (Melanocortin receptor 3; reporter gene; agonist).
`CCCCN1CCC(COC(=O)c2ccc(N)c(OCF)c2)CC1` gave a Ki of greater than 10 µM (Muscarinic acetylcholine receptor M1 (CHRM1, Homo sapiens, UniProt P11229); cell-free assay; radioligand).
`Cc1ncsc1-c1ccc(CNC(=O)[C@@H]2C[C@H](O)CN2C(=O)[C@@H](NC(=O)C2(F)CC2)C(C)(C)C)c(OCCOc2ccc(CN3CCN(c4cc(-c5ccccc5O)nnc4N)CC3)cc2)c1` has a Kd of 0.62 µM (PBRM1 bromodomain; binding; SPR).
`COc1cc(Nc2ncc3c(n2)-c2ccc(Cl)cc2C(c2c(F)cccc2OC)=NC3)ccc1C(=O)O` has a Kd of 9.86 µM (TEC; binding; lysate).
The Kd of `CC#CC(=O)N1CC[C@@H](n2cc(-c3ccc(Oc4c(F)cccc4F)cc3)c3c(N)n[nH]c(=O)c32)C1` is reported as 0.004 µM (TEC; binding; competition with immobilised ligand).
`N=C(N)NCCC[C@H](NC(=O)[C@H](CC(=O)O)NC(=O)[C@H](Cc1c[nH]c2ccccc12)NC(=O)[C@@H](N)CCCNC(=N)N)C(=O)N[C@@H](Cc1ccccc1)C(=O)NCC(=O)O` gave an EC50 of greater than 100 µM (Melanocortin receptor 3; reporter gene; agonist).
For `CCC(C)N1CCCn2c1nc1c2c(=O)n(C)c(=O)n1C` (stereo not shown), the Ki was greater than 10 µM (ADORA2B; ligand displacement; radioligand; cell membranes).
`CCCCOc1nc(N)c2[nH]c(=O)n(CCN)c2n1` gave an EC50 of 127 µM (Toll-like receptor 7 (TLR7, Homo sapiens, UniProt Q9NYK1); reporter gene; agonist).
`CN1CCCn2c1nc1c2c(=O)n(C)c(=O)n1C` has a Ki of greater than 10 µM (ADORA2B; ligand displacement; radioligand; cell membranes).
The EC50 of `N=C(N)NCCC[C@H](NC(=O)[C@@H](N)CC(=O)O)C(=O)N[C@@H](Cc1ccccc1)C(=O)O` is reported as greater than 100 µM (Melanocortin receptor 3; reporter gene; agonist).
`CC(C)CN1CCCn2c1nc1c2c(=O)n(C)c(=O)n1C` has a Ki of greater than 10 µM (ADORA2B; ligand displacement; radioligand; cell membranes).
For `CSCC[C@H](NC(=O)[C@@H](NC(=O)[C@@H](N)Cc1ccc(O)cc1)C(C)C)C(=O)NCC(=O)N[C@@H](Cc1c[nH]cn1)C(=O)N[C@@H](Cc1ccccc1)C(=O)N[C@@H](CCCNC(=N)N)C(=O)N[C@@H](Cc1c[nH]c2ccccc12)C(=O)N[C@@H](CC(=O)O)C(=O)O`, the EC50 was 0.8 µM (Melanocortin receptor 3; reporter gene; agonist).
For `CCCCCC(C)N1CCCn2c1nc1c2c(=O)n(C)c(=O)n1C` (stereo not shown), the Ki was greater than 10 µM (ADORA2B; ligand displacement; radioligand; cell membranes).
The EC50 of `N=C(N)NCCC[C@H](NC(=O)[C@H](CC(=O)O)NC(=O)[C@H](Cc1c[nH]c2ccccc12)NC(=O)[C@H](CCCNC(=N)N)NC(=O)[C@@H](N)Cc1ccccc1)C(=O)N[C@@H](Cc1ccccc1)C(=O)NCC(=O)O` is reported as greater than 100 µM (Melanocortin receptor 3; reporter gene; agonist).
With `CCCCN1CCC(COC(=O)c2ccc(N)c(OC)c2)CC1` the Ki was 0.0011 µM (5-hydroxytryptamine receptor 4 (HTR4, Homo sapiens, UniProt Q13639); ligand displacement; radioligand).
With `N=C(N)NCCC[C@H](N)C(=O)N[C@@H](Cc1ccccc1)C(=O)NCC(=O)O` the EC50 was greater than 100 µM (Melanocortin receptor 3; reporter gene; agonist).
With `CCN1CCCn2c1nc1c2c(=O)n(C)c(=O)n1C` the Ki was greater than 10 µM (ADORA2B; ligand displacement; radioligand; cell membranes).
`Cc1ncsc1-c1ccc(CNC(=O)[C@@H]2C[C@@H](O)CN2C(=O)[C@@H](NC(=O)C2(F)CC2)C(C)(C)C)c(OCCOCCOCCN2CCN(c3cc(-c4ccccc4O)nnc3N)CC2)c1` gave a Kd of 2.7 µM (PBRM1 bromodomain; binding; SPR).
`N=C(N)NCCC[C@H](NC(=O)[C@H](Cc1ccccc1)NC(=O)[C@@H](N)Cc1cnc[nH]1)C(=O)N[C@@H](Cc1c[nH]c2ccccc12)C(=O)O` has an EC50 of greater than 100 µM (Melanocortin receptor 3; reporter gene; agonist).
The Kd of `CC(=O)N[C@H](C(=O)N1C[C@H](O)C[C@H]1C(=O)NCc1ccc(-c2scnc2C)cc1)C(C)(C)SCCCCCCNC(=O)C[C@@H]1N=C(c2ccc(Cl)cc2)c2c(sc(C)c2C)-n2c(C)nnc21` is reported as 0.094 µM (BRD2 BD2; binding; ITC).
With `CCCCN1CCCn2c1nc1c2c(=O)n(CCC)c(=O)n1CCC` the Ki was 1.32 µM (ADORA2B; ligand displacement; radioligand; cell membranes).
`Cc1noc(C)c1-c1ccc(-c2nc3cnccn3c2NC(C)(C)C)cc1` gave a Kd of 0.095 µM (BRD2 BD2; cell-free assay; competition with immobilised ligand).
The Kd of `CNC(=O)COc1cc2cc(Nc3nc(N4CCC(C(=O)NCCCCCCCNC(=O)C[C@@H]5N=C(c6ccc(Cl)cc6)c6c(sc(C)c6C)-n6c(C)nnc65)CC4)ncc3Cl)cc(OC)c2n(C)c1=O` is reported as greater than 1000 µM (B-cell lymphoma 6 protein (BCL6, Homo sapiens, UniProt P41182, C67R/C84N/C8Q); binding; ITC).
For `CCCCCCN1CCCn2c1nc1c2c(=O)n(C)c(=O)n1C`, the Ki was greater than 10 µM (ADORA2B; ligand displacement; radioligand; cell membranes).
